Values belong to the compound of their own block, whether it stands above or below them. The source made the active and inactive calls. The calls are words filed in the database; no cut-off is given here.
How the values were obtained:
[1] = molecular target: T1, Sphingosine 1-phosphate receptor 1 (Homo sapiens, UniProt P21453); assay: Agonist activity against human S1P1 assessed as accumulation of cAMP by HTRF assay; format: functional
Outline: (§1)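 Agonist EC50 was read from a cAMP HTRF assay run on human, rat and mouse S1P1. Response was scaled against S1P, and values are the mean of three or more replicates.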

Mus musculus [2] = assay: Immunosuppressant activity in BALB/c mouse assessed as reduction in circulating lymphocyte at 6 mg/kg, po measured up to 24 hrs; format: functional, organism-based; parameters: dose 6 mg/kg
Outline: (§2)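 BALB/c mice were dosed orally as a suspension in 0.5% methyl cellulose, at 6 mg/kg or 1.0 mg/kg. Circulating lymphocytes were followed over time, with readings at 5 h and 24 h.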

Mus musculus [3] = assay: Reduction T-cell mediated beta-cell destruction in cyclophosphamide-induced non-obese type 1 diabetes mouse model assessed as normalization of blood glucose at 3 to 10 mg/kg, po qd for 25 days; format: functional, organism-based
Outline: (§3)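 NOD mice were given cyclophosphamide i.p. on days 0 and 14 to accelerate diabetes onset. Oral dosing once daily in 0.5% methyl cellulose ran from day 0 to day 25. Animals with non-fasting blood glucose >250 mg/dL were scored diabetic.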

Mus musculus [4] = assay: Reduction T-cell mediated beta-cell destruction in cyclophosphamide-induced non-obese type 1 diabetes mouse model assessed as normalization of blood glucose at 1 mg/kg, po qd for 25 days; format: functional, organism-based; parameters: dose 1 mg/kg; outline: as §3
Mus musculus [5] = assay: Immunosuppressant activity in BALB/c mouse assessed as reduction in circulating lymphocyte at 1 mg/kg, po measured at 24 hrs; format: functional, organism-based; parameters: dose 1 mg/kg; outline: as §2
Mus musculus [6] = assay: Immunosuppressant activity in BALB/c mouse assessed as reduction in circulating lymphocyte at 1 mg/kg, po measured at 5 hrs; format: functional, organism-based; parameters: dose 1 mg/kg; outline: as §2
Mus musculus [7] = assay: Immunosuppressant activity in BALB/c mouse assessed as reduction in circulating lymphocyte at 6 mg/kg, po measured after 5 hrs; format: functional, organism-based; parameters: dose 6 mg/kg; outline: as §2
Mus musculus [8] = assay: Immunosuppressant activity in autoimmune encephalomyelitis C57B1/6 mouse model assessed as reduction in disease score at 10 mg/kg, po qd administered on day 3 post challenge; format: functional, organism-based; parameters: dose 10 mg/kg
Outline: (§4)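 Oral dosing once daily in 0.5% methylcellulose began on day 3. Signs of disease were monitored daily and graded on a 1–5 scale, from limp tail or hind-limb weakness (1) to death (5).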

Rattus norvegicus [9] = assay: Immunosuppressant activity in collagen-induced Lewis rat arthritis model assessed as reduction in joint inflammation at 1 to 10 mg/kg, po qd; format: functional, organism-based
Rattus norvegicus [10] = assay: Immunosuppressant activity in collagen-induced Lewis rat arthritis model assessed as reduction in joint inflammation at 0.075 mg/kg, po qd; format: functional, organism-based; parameters: dose 0.075 mg/kg
Rattus norvegicus [11] = assay: Toxicity in telemeterized Charles-River Sprague-Dawley rat assessed as reduction in heart rate at 3 mg/kg, po measured over 20 hrs; format: organism-based; parameters: dose 3 mg/kg, route oral; conditions: in vivo
Outline: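 Telemeterized Charles River Sprague–Dawley rats received 3 or 30 mg/kg orally as a suspension in 0.5% methyl cellulose, with vehicle-treated and positive-control groups. Heart rate was recorded hourly over 20 h.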

Mus musculus [12] = assay: Immunosuppressant activity in autoimmune encephalomyelitis C57B1/6 mouse model assessed as reduction in disease score at 1 mg/kg, po qd administered on day 3 post challenge; format: functional, organism-based; parameters: dose 1 mg/kg; outline: as §4
Rattus norvegicus [13] = assay: Immunosuppressant activity in collagen-induced Lewis rat arthritis model assessed as reduction in joint inflammation at 1 mg/kg, po qd; format: functional, organism-based; parameters: dose 1 mg/kg
[14] = molecular target: Sphingosine 1-phosphate receptor 1 (Mus musculus, UniProt O08530); assay: Agonist activity against mouse S1P1 assessed as accumulation of cAMP by HTRF assay; format: functional; outline: as §1
[15] = molecular target: Sphingosine 1-phosphate receptor 3 (Homo sapiens, UniProt Q99500); assay: Agonist activity against human S1P3 by beta arrestin recruitment assay; format: functional
Outline: (§5)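 Agonist EC50 at human S1P1 through S1P5 was measured by β-arrestin recruitment. Values are the mean of three or more replicates.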

[16] = molecular target: Sphingosine 1-phosphate receptor 2 (Homo sapiens, UniProt O95136); assay: Agonist activity against human S1P2 by beta arrestin recruitment assay; format: functional; outline: as §5
[17] = molecular target: T2, Sphingosine 1-phosphate receptor 4 (Homo sapiens, UniProt O95977); assay: Agonist activity against human S1P4 by beta arrestin recruitment assay; format: functional; outline: as §5
T2 sequence (O95977 whole entry): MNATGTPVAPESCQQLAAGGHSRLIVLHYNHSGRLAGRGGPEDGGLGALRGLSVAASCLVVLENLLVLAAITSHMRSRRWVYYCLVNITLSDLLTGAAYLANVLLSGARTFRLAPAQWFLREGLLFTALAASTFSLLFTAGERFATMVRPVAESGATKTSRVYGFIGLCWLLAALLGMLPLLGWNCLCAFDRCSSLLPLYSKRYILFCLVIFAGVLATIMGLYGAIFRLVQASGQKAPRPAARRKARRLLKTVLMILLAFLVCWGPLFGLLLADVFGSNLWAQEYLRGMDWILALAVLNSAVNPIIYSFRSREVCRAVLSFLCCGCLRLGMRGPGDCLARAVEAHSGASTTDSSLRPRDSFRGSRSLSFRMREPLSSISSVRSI

[18] = molecular target: Sphingosine 1-phosphate receptor 5 (Homo sapiens, UniProt Q9H228); assay: Agonist activity against human S1P5 by beta arrestin recruitment assay; format: functional; outline: as §5
[19] = molecular target: T1, Sphingosine 1-phosphate receptor 1; assay: Agonist activity against human S1P1 by beta arrestin recruitment assay; format: functional; outline: as §5
[20] = molecular target: Sphingosine 1-phosphate receptor 1 (Rattus norvegicus, UniProt P48303); assay: Agonist activity against rat S1P1 assessed as accumulation of cAMP by HTRF assay; format: functional; outline: as §1
Mus musculus [21] = assay: Immunosuppressant activity in BALB/c mouse assessed as reduction in circulating lymphocyte at 30 mg/kg, po measured at 24 hrs; format: functional, organism-based; parameters: dose 30 mg/kg
[22] = AUClast in Sprague-Dawley rat in Sprague-Dawley rat at 2 mg/kg, iv and 3 mg/kg, po; format: ADME, organism-based; conditions: plasma
Outline: (§6)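 Male Sprague–Dawley rats received 2.0 mg/kg IV in 100% PEG400 and 3.0 mg/kg PO in 0.5% methyl cellulose. Clearance, Vss, terminal half-life, Cmax, AUClast and oral bioavailability were derived from plasma levels.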

[23] = Clearance in Sprague-Dawley rat at 2 mg/kg, iv and 3 mg/kg, po; format: ADME, organism-based; conditions: in vivo; outline: as §6
[24] = Half life in rat liver microsome; format: ADME; conditions: liver microsomes
[25] = Half life in human liver microsome; format: ADME; conditions: liver microsomes
[26] = Half life in mouse liver microsome; format: ADME; conditions: liver microsomes
[27] = Cmax in Sprague-Dawley rat in Sprague-Dawley rat at 2 mg/kg, iv and 3 mg/kg, po; format: ADME, organism-based; conditions: in vivo; outline: as §6
[28] = Volume of distribution at steady state in Sprague-Dawley rat at 2 mg/kg, iv and 3 mg/kg, po; format: ADME, organism-based; conditions: in vivo, read-out: Vdss; outline: as §6
[29] = Oral bioavailability in Sprague-Dawley rat at 3 mg/kg; format: ADME, organism-based; conditions: in vivo; outline: as §6
[30] = Terminal half life in Sprague-Dawley rat at 2 mg/kg, iv and 3 mg/kg, po; format: ADME, organism-based; conditions: in vivo, read-out: beta t1/2 (converted); outline: as §6

Chain of Sphingosine 1-phosphate receptor 5 (Q9H228 whole entry): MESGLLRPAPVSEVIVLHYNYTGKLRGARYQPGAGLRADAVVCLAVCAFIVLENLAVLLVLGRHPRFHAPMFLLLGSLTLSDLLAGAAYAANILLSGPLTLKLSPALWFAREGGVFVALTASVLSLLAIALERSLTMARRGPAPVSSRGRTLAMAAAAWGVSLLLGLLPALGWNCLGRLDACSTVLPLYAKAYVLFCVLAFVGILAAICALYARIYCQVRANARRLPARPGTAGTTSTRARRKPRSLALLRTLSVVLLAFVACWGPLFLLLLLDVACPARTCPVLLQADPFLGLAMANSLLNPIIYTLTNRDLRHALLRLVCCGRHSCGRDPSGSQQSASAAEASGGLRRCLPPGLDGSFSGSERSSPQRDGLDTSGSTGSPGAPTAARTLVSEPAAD
Chain of Sphingosine 1-phosphate receptor 1 (Mus musculus, UniProt O08530) (O08530 whole entry): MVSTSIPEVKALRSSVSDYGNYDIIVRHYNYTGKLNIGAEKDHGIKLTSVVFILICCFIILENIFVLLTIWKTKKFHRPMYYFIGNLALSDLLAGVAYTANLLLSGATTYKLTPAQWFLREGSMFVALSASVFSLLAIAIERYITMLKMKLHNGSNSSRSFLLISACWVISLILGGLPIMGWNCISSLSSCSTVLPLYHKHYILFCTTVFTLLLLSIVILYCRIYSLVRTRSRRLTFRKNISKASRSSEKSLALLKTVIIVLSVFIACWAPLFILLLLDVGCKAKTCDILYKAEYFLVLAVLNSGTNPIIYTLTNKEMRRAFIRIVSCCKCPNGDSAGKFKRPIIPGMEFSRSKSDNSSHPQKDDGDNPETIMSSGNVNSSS
Chain of Sphingosine 1-phosphate receptor 3 (Q99500 whole entry): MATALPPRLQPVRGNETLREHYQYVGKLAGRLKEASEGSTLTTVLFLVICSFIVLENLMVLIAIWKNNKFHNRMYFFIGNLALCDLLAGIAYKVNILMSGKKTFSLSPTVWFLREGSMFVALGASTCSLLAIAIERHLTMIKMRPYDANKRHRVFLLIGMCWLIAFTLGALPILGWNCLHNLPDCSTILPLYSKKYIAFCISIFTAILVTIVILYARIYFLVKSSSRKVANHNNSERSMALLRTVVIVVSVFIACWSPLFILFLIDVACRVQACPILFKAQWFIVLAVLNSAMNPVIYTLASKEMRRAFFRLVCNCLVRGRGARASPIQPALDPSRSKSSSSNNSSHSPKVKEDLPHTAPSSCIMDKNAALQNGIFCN
Chain of Sphingosine 1-phosphate receptor 1 (Rattus norvegicus, UniProt P48303) (P48303 whole entry): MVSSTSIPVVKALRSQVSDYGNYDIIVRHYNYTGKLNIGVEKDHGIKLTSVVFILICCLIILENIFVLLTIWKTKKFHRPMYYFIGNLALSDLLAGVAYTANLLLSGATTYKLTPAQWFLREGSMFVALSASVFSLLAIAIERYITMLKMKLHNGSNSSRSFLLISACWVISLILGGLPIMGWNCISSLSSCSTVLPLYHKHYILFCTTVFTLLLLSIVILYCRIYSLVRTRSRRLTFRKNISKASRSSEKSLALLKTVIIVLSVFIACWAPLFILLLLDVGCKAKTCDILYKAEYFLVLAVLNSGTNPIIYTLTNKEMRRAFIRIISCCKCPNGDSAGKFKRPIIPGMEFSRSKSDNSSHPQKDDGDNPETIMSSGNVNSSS
Chain of Sphingosine 1-phosphate receptor 2 (O95136 whole entry): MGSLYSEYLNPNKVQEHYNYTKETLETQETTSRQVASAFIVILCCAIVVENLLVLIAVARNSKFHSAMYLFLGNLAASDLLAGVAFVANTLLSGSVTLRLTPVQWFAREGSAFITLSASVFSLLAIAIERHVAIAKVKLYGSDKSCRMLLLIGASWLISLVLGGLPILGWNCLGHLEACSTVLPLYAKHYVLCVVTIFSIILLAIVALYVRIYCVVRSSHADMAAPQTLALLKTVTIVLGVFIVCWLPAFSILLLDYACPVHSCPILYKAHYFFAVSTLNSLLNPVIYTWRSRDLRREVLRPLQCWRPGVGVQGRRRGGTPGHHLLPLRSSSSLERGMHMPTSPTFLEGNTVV
T1 sequence (P21453 whole entry): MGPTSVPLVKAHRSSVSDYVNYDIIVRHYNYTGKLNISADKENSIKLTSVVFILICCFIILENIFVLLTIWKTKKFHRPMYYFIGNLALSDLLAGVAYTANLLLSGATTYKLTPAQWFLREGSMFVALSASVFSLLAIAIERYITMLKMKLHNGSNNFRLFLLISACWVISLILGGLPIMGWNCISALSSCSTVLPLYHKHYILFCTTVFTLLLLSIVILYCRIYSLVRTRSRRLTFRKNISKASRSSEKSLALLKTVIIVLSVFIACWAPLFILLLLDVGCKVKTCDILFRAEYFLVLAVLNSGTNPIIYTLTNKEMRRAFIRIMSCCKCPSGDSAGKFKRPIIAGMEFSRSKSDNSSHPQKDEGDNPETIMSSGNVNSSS

EC50 [1]: 2.9 nM
SMILES: COc1ccc(-c2nc(-c3ccc4c(c3)cc3n4CCC3CC(=O)O)no2)cc1C#N (racemic)

EC50 [1]: 157 nM
SMILES: COc1cc(C#N)cc(-c2nc(-c3ccc4[nH]c5c(c4c3)CCC5CC(=O)O)no2)c1 (racemic)

EC50 [1]: 0.59 nM
SMILES: N#Cc1cc(-c2nc(-c3ccc4c(c3)cc3n4CCC3CC(=O)O)no2)ccc1OC(F)(F)F (racemic)

EC50 [1]: 4.6 nM
SMILES: COc1cc(C#N)cc(-c2nc(-c3ccc4c(c3)cc3n4CCC3CC(=O)O)no2)c1 (racemic)

EC50 [1]: 2.1 nM
SMILES: O=C(O)CC1CCn2c1cc1cc(-c3noc(-c4cc(C(F)(F)F)cc(C(F)(F)F)c4)n3)ccc12 (racemic)

EC50 [1]: 3.2 nM
SMILES: N#Cc1cc(-c2nc(-c3ccc4[nH]c5c(c4c3)CCC5CC(=O)O)no2)ccc1OC(F)(F)F (racemic)

EC50 [1]: 7.5 nM
SMILES: CC(C)Oc1ccc(-c2nc(-c3ccc4[nH]c5c(c4c3)CCC5CC(=O)O)no2)cc1C#N (racemic)

EC50 [1]: 0.61 nM
SMILES: CC(C)Oc1ccc(-c2nc(-c3ccc4c(c3)cc3n4CCC3CC(=O)O)no2)cc1C#N (racemic)

EC50 [1]: 4.6 nM
SMILES: COc1ccc(-c2nc(-c3ccc4[nH]c5c(c4c3)CCC5CC(=O)O)no2)cc1C#N (racemic)

The remaining lines, values behind:

SMILES: N#Cc1cc(OC(F)(F)F)cc(-c2nc(-c3ccc4c(c3)cc3n4CCC3CC(=O)O)no2)c1 (single isomer, unassigned; enantiomer 2)
Activity (Mus musculus [2]): Active
Activity (Mus musculus [3]): Active
Activity (Mus musculus [4]): Active
Activity (Mus musculus [5]): inactive
Activity (Mus musculus [6]): Active
Activity (Mus musculus [7]): Active
Activity (Mus musculus [8]): Active
Activity (Rattus norvegicus [9]): Active

SMILES: CN(Cc1cnc2nc(N)nc(N)c2n1)c1ccc(C(=O)N[C@@H](CCC(=O)O)C(=O)O)cc1
Activity (Rattus norvegicus [10]): Active

SMILES: CCCCCCCCc1ccc(CCC(N)(CO)CO)cc1 [FINGOLIMOD]
Activity (Rattus norvegicus [11]): Toxic
Activity (Mus musculus [12]): Active
Activity (Rattus norvegicus [13]): Active

SMILES: N#Cc1cc(OC(F)(F)F)cc(-c2nc(-c3ccc4[nH]c5c(c4c3)CCC5CC(=O)O)no2)c1 (racemic)
EC50 [1]: 1.1 nM

SMILES: N#Cc1cc(OC(F)(F)F)cc(-c2nc(-c3ccc4c(c3)cc3n4CCC3CC(=O)O)no2)c1 (racemic)
EC50 [1]: 0.25 nM

SMILES: N#Cc1cc(OC(F)(F)F)cc(-c2nc(-c3ccc4[nH]c5c(c4c3)CCC5CC(=O)O)no2)c1 (stereo in doubt; 17a)
EC50 [14]: 8.3 nM
EC50 [15]: > 100000 nM
EC50 [16]: > 100000 nM
EC50 [17]: 239 nM
EC50 [18]: 11 nM
EC50 [1]: 1.73 nM
EC50 [19]: 55 nM
EC50 [20]: 1.4 nM

SMILES: N#Cc1cc(OC(F)(F)F)cc(-c2nc(-c3ccc4[nH]c5c(c4c3)CCC5CC(=O)O)no2)c1 (single isomer, unassigned) [listing 1 of 2 here]
Activity (Mus musculus [2]): Active
Activity (Mus musculus [7]): Active
Activity (Mus musculus [21]): Active

SMILES: N#Cc1cc(OC(F)(F)F)cc(-c2nc(-c3ccc4[nH]c5c(c4c3)CCC5CC(=O)O)no2)c1 (single isomer, unassigned) [listing 2 of 2 here]
EC50 [14]: 2.6 nM
EC50 [15]: > 100000 nM
AUC(0-t) [22]: 11000 ng·h/mL
EC50 [16]: > 100000 nM
EC50 [17]: 462 nM
EC50 [18]: 15 nM
clearance [23]: 1.39 mL/min/kg
EC50 [1]: 0.75 nM
half-life [24]: > 1 h
half-life [25]: > 1 h
half-life [26]: > 1 h
EC50 [19]: 36 nM
EC50 [20]: 1.8 nM
Cmax [27]: 1400 ng/mL
Vd [28]: 0.734 L/kg
bioavailability [29]: 32.5%
half-life [30]: 5.46 h

SMILES: N#Cc1cc(OC(F)(F)F)cc(-c2nc(-c3ccc4c(c3)cc3n4CCC3CC(=O)O)no2)c1 (stereo in doubt; 23a)
EC50 [14]: 5.5 nM
EC50 [15]: > 100000 nM
EC50 [16]: > 100000 nM
EC50 [17]: > 100000 nM
EC50 [18]: 289 nM
EC50 [1]: 0.76 nM
EC50 [19]: 123 nM
EC50 [20]: 3.4 nM

Reference: ChEMBL document CHEMBL2046302, “Fused tricyclic indoles as S1P₁ agonists with robust efficacy in animal models of autoimmune disease” (Bioorg Med Chem Lett, 2012)
